Experiment [1] deals with MT4. Nature of the experiment: Concentration required for 50% of cell death on MT-4 cell lines. It counts as functional, Homo sapiens. The procedure, abridged:
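Mock-infected MT-4 cells (5 × 10^5 cells/mL) in fresh culture medium, mixed in microtiter wells with dilutions of test compound. After 5 days, viable cells counted by trypan blue staining. CC50 taken as the compound concentration that reduces the number of mock-infected MT-4 cells by 50%.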

Experiment [2] deals with MT4. Nature of the experiment: Selectivity index (ratio CC50/EC50) in MT-4 cells is measured. It counts as functional. A digest of the protocol:
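Ratio of CC50 to EC50, both from MT-4 cultures read after 5 days by trypan blue viable-cell counts. CC50 is the concentration reducing mock-infected MT-4 cell number by 50%. EC50 comes from HIV-infected MT-4 cells (100 CCID50 per mL, 5 × 10^5 cells/mL).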

The subject of experiment [3] is CCRF-CEM. Nature of the experiment: Effective concentration against HIV-1 induced cytopathicity in CEM cells. The experiment is classed as functional, cell-based. The conditions noted are these: Homo sapiens. The procedure, abridged: (§1)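 CEM cells at 5 × 10^5 cells/mL in fresh medium, infected with HIV-1 or HIV-2 at 100 CCID50 per mL of suspension, then mixed 1:1 with serial compound dilutions. Virus-induced syncytia were counted microscopically after 4 days. EC50 is the concentration reducing syncytium number by 50%.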
(In general: Damage to the host cells serves as the signal in cytopathic effect assays.)

For experiment [4], the system named is CCRF-CEM. Briefly: Effective concentration against HIV-2 induced cytopathicity in CEM cells. The experiment is classed as functional, cell-based. Particulars: Homo sapiens. The procedure, abridged:
as §1

Experiment [5] relates to Human immunodeficiency virus. Briefly: Effective concentration against HIV-1 induced cytopathicity in MT-4 cells. The experiment is classed as functional, organism-based, MT4. The procedure, abridged: (§2)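 MT-4 cells at 5 × 10^5 cells/mL, infected with HIV-1 or HIV-2 at 100 CCID50 per mL, then mixed 1:1 with serial compound dilutions. After 5 days, viable cells in infected and mock-infected cultures were counted by trypan blue exclusion. EC50 is the concentration giving a 50% reduction in virus-induced loss of viable cells.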

The subject of experiment [6] is MT4. Briefly: Effective concentration against HIV-2 induced cytopathicity in MT-4 cells. It counts as functional, cell-based. The conditions noted are these: Homo sapiens. The procedure, abridged:
as §2

Where [7] appears, read: Human immunodeficiency virus 1, MT4.

SMILES strings stand for the structures. Several values for one entry are separate records, joined by “and”; a condition that tells them apart may be missing. Equal values may be shown once. Where only a bound is given, the exact number is not on record here.

For orientation: CC50 means the concentration giving 50% cytotoxicity. The low end stands for greater toxicity to the cells, the high end for lower toxicity to the cells. In experiment [1], `CCc1cn([C@@H]2O[C@H](CO[Si](C)(C)C(C)(C)C)[C@@]3(OS(=O)(=O)C=C3N)[C@H]2O[Si](C)(C)C(C)(C)C)c(=O)[nH]c1=O` gave a 50% cytotoxic concentration (CC50) of 5.3 µM. Also, the Selectivity index in experiment [2] amounted to 88.
In experiment [1], `CC(C)(C)[Si](C)(C)OC[C@H]1O[C@@H](n2ccc(=O)[nH]c2=O)[C@H](O[Si](C)(C)C(C)(C)C)C12OS(=O)(=O)C=C2N` (some centres undefined) registered a 50% cytotoxic concentration (CC50) of 14 µM. The Selectivity index in experiment [2] was 74.
One may read the EC50 as the concentration giving half of the maximal effect. Higher therefore signals a less potent agent. Turning to `Cc1cn([C@@H]2O[C@H](CO[Si](C)(C)C(C)(C)C)C3(OS(=O)(=O)C=C3N)[C@H]2O[Si](C)(C)C(C)(C)C)c(=O)[nH]c1=O` (some centres undefined), the EC50 in experiment [3] was 0.044 µM; in experiment [4], greater than 7 µM. Further, the midpoint of cytotoxicity in experiment [1], the CC50, lay at 13 µM. In experiment [2], the Selectivity index is reported as 217.
The corresponding values for `Cc1cn([C@@H]2O[C@H](CO[Si](C)(C)C(C)(C)C)[C@@]3(OS(=O)(=O)C=C3N)[C@H]2O[Si](C)(C)C(C)(C)C)c(=O)nc1N` are 0.05 µM, greater than 13.5 µM, 30 µM and 250.
The matching figures for `CC(C)(C)[Si](C)(C)OC[C@H]1O[C@@H](n2ccc(N)nc2=O)[C@H](O[Si](C)(C)C(C)(C)C)[C@]12OS(=O)(=O)C=C2N`: 1.39 µM, greater than 350 µM, greater than 350 µM and 460.
Take `CC(C)(C)[Si](C)(C)OC[C@H]1O[C@@H](n2cc(Br)c(=O)[nH]c2=O)[C@H](O[Si](C)(C)C(C)(C)C)[C@]12OS(=O)(=O)C=C2N`: in experiment [1], the half-maximal cytotoxic concentration (CC50) was found to be 3.6 µM. Also, the EC50 in experiment [5] (mt4) was 0.32 µM and > 2.4 µM. The Selectivity index in experiment [2] came out at 11.
Regarding `CNc1nc(=O)n([C@@H]2O[C@H](CO[Si](C)(C)C(C)(C)C)[C@@]3(OS(=O)(=O)C=C3N)[C@H]2O[Si](C)(C)C(C)(C)C)cc1C`, the EC50 in experiment [3] was 0.11 µM; in experiment [4], greater than 33 µM. In addition, in experiment [1], the 50% cytotoxic concentration (CC50) worked out at 26 µM. Also, the Selectivity index in experiment [2] amounted to 217.
As for `CC(C)(C)[Si](C)(C)OC[C@H]1O[C@@H]2[C@H](O[Si](C)(C)C(C)(C)C)[C@]13OS(=O)(=O)C=C3Nc1cc(=O)[nH]c(=O)n12`, it took 16 µM to reach half-maximal cytotoxicity in experiment [1] (CC50). Moreover, in experiment [5] (mt4), the EC50 is 5.9 µM and > 12 µM. Moreover, the Selectivity index in experiment [2] turned out to be 2.7.
For `CC(C)(C)[Si](C)(C)OC[C@H]1O[C@@H](n2cc(I)c(=O)[nH]c2=O)[C@H](O[Si](C)(C)C(C)(C)C)[C@]12OS(=O)(=O)C=C2N`, the EC50 in experiment [3] is 0.03 µM; in experiment [4], greater than 5.7 µM. Further, the CC50 in experiment [1] is 12 µM. For the same compound, the Selectivity index in experiment [2] is 133.
`CC(C)(C)[Si](C)(C)OC[C@H]1O[C@@H](n2cc(C(F)(F)F)c(=O)[nH]c2=O)[C@H](O[Si](C)(C)C(C)(C)C)[C@]12OS(=O)(=O)C=C2N`: the concentration for a half-maximal effect (EC50) was 0.77 µM in experiment [3]; 0.82 µM and > 6.2 µM in experiment [5] (mt4); greater than 6.2 µM in experiment [4]. In experiment [1], the CC50 worked out at 14 µM. In addition, the Selectivity index in experiment [2] turned out to be 17.
Take `Cc1cn([C@@H]2O[C@H](CO[Si](C)(C)C(C)(C)C)[C@@]3(OS(=O)(=O)C=C3N)[C@H]2O[Si](C)(C)C(C)(C)C)c(=O)nc1N(C)C`: the results for the concentration giving a half-maximal response (EC50) in experiment [6] and in experiment [5] (setting [7]) were greater than 32 µM and 0.16 µM, respectively. Also, it took 62 µM to reach half-maximal cytotoxicity in experiment [1] (CC50). Besides, the Selectivity index in experiment [2] worked out at 388.
Consider `CC(C)(C)[Si](C)(C)OC[C@H]1O[C@@H](n2c(C#N)cc(=O)[nH]c2=O)[C@H](O[Si](C)(C)C(C)(C)C)[C@]12OS(=O)(=O)C=C2N`, for which the EC50 in experiment [3] is 2.1 µM; in experiment [5] (setting [7]) it was 3.6 µM; in experiment [5] (mt4), 3.6 µM; in experiment [4], greater than 6.6 µM. Moreover, the half-maximal cytotoxic concentration (CC50) in experiment [1] is 11 µM. In experiment [2], the Selectivity index is 3.
As to `COC(=N)c1cc(=O)[nH]c(=O)n1[C@@H]1O[C@H](CO[Si](C)(C)C(C)(C)C)[C@@]2(OS(=O)(=O)C=C2N)[C@H]1O[Si](C)(C)C(C)(C)C`, the half-maximal effective concentration (EC50) in experiment [3] is 1.1 µM; in experiment [5] (mt4) it was 2.7 µM and > 6.3 µM; in experiment [4] it was greater than 6.3 µM. The compound further showed a half-maximal cytotoxic concentration (CC50) in experiment [1] of 11 µM. In addition, the Selectivity index in experiment [2] is given as 4.1.
In the case of `CC(C)(C)[Si](C)(C)OC[C@H]1O[C@@H](n2cc(F)c(=O)[nH]c2=O)[C@H](O[Si](C)(C)C(C)(C)C)[C@]12OS(=O)(=O)C=C2N`, the EC50 was 0.34 µM in experiment [3]; 0.5 µM and > 1.3 µM in experiment [5] (mt4); greater than 6.7 µM in experiment [4]. The compound further yielded a CC50 in experiment [1] of 5 µM. Besides, the Selectivity index in experiment [2] is given as 10.
Consider `CNc1ccn([C@@H]2O[C@H](CO[Si](C)(C)C(C)(C)C)[C@@]3(OS(=O)(=O)C=C3N)[C@H]2O[Si](C)(C)C(C)(C)C)c(=O)n1`, for which the concentration giving a half-maximal response (EC50) in experiment [3] is 3.38 µM; in experiment [5] (mt4), 0.68 µM and > 6.8 µM; in experiment [4], greater than 6.8 µM. This compound also returned a half-maximal cytotoxic concentration (CC50) in experiment [1] of 12 µM. The Selectivity index in experiment [2] is on record as 18.
With `CN(C)c1ccn([C@@H]2O[C@H](CO[Si](C)(C)C(C)(C)C)[C@@]3(OS(=O)(=O)C=C3N)[C@H]2O[Si](C)(C)C(C)(C)C)c(=O)n1`, the values for the EC50 in experiment [3] and in experiment [4] were 0.75 µM and greater than 166 µM, respectively. This compound gave a CC50 in experiment [1] greater than 166 µM. The Selectivity index in experiment [2] is 252.

Values taken from ChEMBL document CHEMBL1127327, “Novel series of TSAO-T derivatives. Synthesis and anti-HIV-1 activity of 4-, 5-, and 6-substituted pyrimidine analogues” (J Med Chem, 1994).
